Experimental data as given in ChEMBL document CHEMBL4219235, “Novel fatty acid chain modified GLP-1 derivatives with prolonged in vivo glucose-lowering ability and balanced glucoregulatory activity” (Bioorg Med Chem, 2018).
Activity calls are given as the source filed them.

Legend:
Mus musculus [1] = assay: Antidiabetic activity in STZ/diet-induced obese C57BL/6 mouse assessed as reduction in food intake at 25 nmol/kg, ip measured after 6 hrs relative to control; type: functional; design: scale not given: the % may be the effect or the level left
In short: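 Acute study in fasted mice given an i.p. dose; food intake was measured at 6 h after administration.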

Mus musculus [2] = assay: Antidiabetic activity in C57BL/6 mouse assessed as reduction in blood glucose AUC (0 to 120 mins) at 25 nmol/kg, ip treated 30 mins prior to glucose challenge by IPGTT; type: functional, organism-based
In short: (§1)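 Male C57BL/6 mice, 6 weeks old, fasted overnight (12 h), n = 6/group; given 25 nmol/kg or saline i.p., then i.p. glucose challenge (2.0 g/kg) 30 min later, set as 0 h. Glucose challenges were repeated at 6 h intervals to mimic three meals a day. Blood glucose was followed and AUC calculated.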

INS1 [3] = assay: Cytoprotective activity against STZ-induced oxidative stress in rat INS-1 cells assessed as cell death at 10 to 100 nM after 24 hrs by MTT assay (reference value: 45%); type: functional
Mus musculus [4] = assay: Antidiabetic activity in C57BL/6 mouse assessed as reduction in blood glucose level at 25 nmol/kg, ip treated 30 mins prior to glucose challenge measured after 120 mins by IPGTT; type: functional, organism-based; in short: as §1
Mus musculus [5] = assay: Hypoglycemic activity in STZ-induced diabetic Kunming mouse model assessed as reduction in glucose AUC (0 to 36 hrs) at 150 nmol/kg, ip administered as single dose; type: functional, organism-based
In short: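 Non-fasted STZ-diabetic Kunming mice with free access to food and water received a single i.p. injection (25 or 150 nmol/kg) or saline; n = 6/group. Blood glucose was followed over time. Euglycemic duration was defined as time below 8.35 mmol/L, and glucose AUC0–36h was calculated.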

Mus musculus [6] = assay: Antidiabetic activity in STZ/diet-induced obese C57BL/6 mouse assessed as reduction in serum ALT level at 25 nmol/kg, ip administered daily for 4 weeks measured post last dose; type: functional, organism-based
In short: (§2)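 Male C57BL/6J DIO mice on high-fat diet were treated for 4 weeks with saline as control; LFD-fed mice (n = 6/group) were used as normal reference. Water intake, food intake and body weight were recorded daily. Terminal serum leptin and adiponectin were measured by ELISA. TC, TG, HDL, LDL, ALT and AST were measured on a clinical chemistry analyzer.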

[7] = target: Glucagon-like peptide 1 receptor (Homo sapiens, UniProt P43220); assay: Agonist activity at recombinant human GLP1 receptor expressed in HEK293 cells assessed as cAMP accumulation by TR-FRET assay; type: functional, cell-based
INS1 [8] = assay: Cytoprotective activity against STZ-induced oxidative stress in rat INS-1 cells assessed as reduction in apoptosis at 10 nM after 24 hrs by Annexin-V-FITC/propidium iodide staining based flow cytometric analysis; type: functional, cell-based
In short: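 INS-1 cells, about 5000/well, were seeded for 24 h, then exposed to glucolipotoxic medium, 50 µM H2O2 or 1 µM STZ, plus peptide at 10 nM, for 24 h. Apoptosis was analyzed by flow cytometry; triplicate, repeated three times.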

INS1 [9] = assay: Cytoprotective activity against STZ-induced oxidative stress in rat INS-1 cells assessed as cell death at 1 nM after 24 hrs by MTT assay (reference value: 45%); type: functional
Mus musculus [10] = assay: Antidiabetic activity in STZ/diet-induced obese C57BL/6 mouse assessed as reduction in cumulative water intake at 25 nmol/kg, ip administered daily for 4 weeks measured daily during compound dosing relative to control; type: functional; design: scale not given: the % may be the effect or the level left; in short: as §2
Mus musculus [11] = assay: Antidiabetic activity in STZ/diet-induced obese C57BL/6 mouse assessed as reduction in body weight gain at 25 nmol/kg, ip administered daily for 4 weeks measured daily during compound dosing; type: functional, organism-based; in short: as §2
[12] = Stability of the compound in Sprague-Dawley rat plasma by LC-MS/MS analysis; type: ADME, cell-free
In short: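 Compounds were incubated in plasma from adult male SD rats at 37 °C for up to 72 h. Samples at each time point underwent solid-phase extraction and LC-MS/MS analysis to follow degradation and derive half-life.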

Albumin = Albumin (Homo sapiens, UniProt P02768); assay: Binding affinity to human serum albumin after 3 hrs by LC-MS/MS analysis; design: concentration or dose not given beside the values
In short: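 HSA was coupled to NHS-activated Sepharose (6–7 mg HSA/mL wet resin); an inactivated albumin-free resin served as control. Peptide (100 µg/mL in PBS) was incubated with each resin for 3 h at 25 °C. After centrifugation, unbound peptide in the supernatant was quantified by LC-MS/MS.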

INS1 [13] = assay: Cytoprotective activity against H2O2-induced glucolipotoxicity in rat INS-1 cells assessed as increase in cell viability at 1 to 100 nM after 24 hrs by MTT assay; type: functional, cell-based
In short: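 INS-1 cells, about 5000/well, were seeded for 4 h, then stressed with one of: glucolipotoxic medium (25 mM glucose + 0.4 mM oleate-BSA), 50 µM H2O2 or 1 µM STZ. Peptide (1, 10 or 100 nM) was added and cells were incubated 24 h. Viability was read by MTT (200 µg/mL, 3 h, 37 °C), formazan dissolved in DMSO, A570. Triplicate, repeated three times.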

Rattus norvegicus [14] = assay: Antidiabetic activity in Sprague-Dawley rat assessed as time required to increase in plasma insulin level at 25 nmol/kg, ip treated 30 mins prior to glucose challenge by ELISA; type: functional
In short: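 Male SD rats (200–250 g), fasted 12 h, n = 6/group, received 25 nmol/kg i.p. or saline 30 min before an oral glucose load (10 g/kg, set as 0 min). EDTA plasma insulin was measured by rat insulin ELISA.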

Mus musculus [15] = assay: Antidiabetic activity in STZ-induced diabetic Kunming mouse model assessed as fasting blood glucose level at 25 nmol/kg, ip administered once daily for 3 weeks measured at 5 days interval for 21 days during compound dosing (reference value: […]); type: functional
In short: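 STZ diabetes induced with 40 mg/kg/day i.p. for 5 consecutive days after overnight fasting. Mice with fasting glucose ≥11.1 mM were grouped by matched body weight and dosed 25 nmol/kg i.p. once daily for 3 weeks; saline served as control. Fasting plasma glucose was measured every five days, and HbA1c at day 24; n = 6/group.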

Mus musculus [16] = assay: Antidiabetic activity in STZ/diet-induced obese C57BL/6 mouse assessed as reduction in size of white adipocytes at 25 nmol/kg, ip administered daily for 4 weeks measured post last dose; type: functional, organism-based
Rattus norvegicus [17] = assay: Antidiabetic activity in Sprague-Dawley rat assessed as reduction in blood glucose AUC at 25 nmol/kg, ip treated 30 mins prior to glucose challenge measured at 15 mins interval for 180 mins by OGTT; type: functional, organism-based
Mus musculus [18] = assay: Antidiabetic activity in STZ/diet-induced obese C57BL/6 mouse assessed as increase in serum adiponectin level at 25 nmol/kg, ip administered daily for 4 weeks measured post last dose; type: functional, organism-based; in short: as §2
Rattus norvegicus [19] = assay: Antidiabetic activity in Sprague-Dawley rat assessed as blood glucose level at 25 nmol/kg, ip treated 30 mins prior to glucose challenge measured at 15 mins interval for 180 mins by OGTT (reference value: 13.8 +/- 1.31 nmol/L); type: functional
Mus musculus [20] = assay: Hypoglycemic activity in STZ-induced diabetic Kunming mouse model assessed as time required to reduce blood glucose level of […] at 25 nmol/kg, ip administered as single dose; type: functional
In short: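 Non-fasted STZ-diabetic Kunming mice with free access to food and water received a single i.p. injection (25 or 150 nmol/kg) or saline; n = 6/group. Blood glucose was followed over time.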

Albumin, sequence (P02768 whole entry): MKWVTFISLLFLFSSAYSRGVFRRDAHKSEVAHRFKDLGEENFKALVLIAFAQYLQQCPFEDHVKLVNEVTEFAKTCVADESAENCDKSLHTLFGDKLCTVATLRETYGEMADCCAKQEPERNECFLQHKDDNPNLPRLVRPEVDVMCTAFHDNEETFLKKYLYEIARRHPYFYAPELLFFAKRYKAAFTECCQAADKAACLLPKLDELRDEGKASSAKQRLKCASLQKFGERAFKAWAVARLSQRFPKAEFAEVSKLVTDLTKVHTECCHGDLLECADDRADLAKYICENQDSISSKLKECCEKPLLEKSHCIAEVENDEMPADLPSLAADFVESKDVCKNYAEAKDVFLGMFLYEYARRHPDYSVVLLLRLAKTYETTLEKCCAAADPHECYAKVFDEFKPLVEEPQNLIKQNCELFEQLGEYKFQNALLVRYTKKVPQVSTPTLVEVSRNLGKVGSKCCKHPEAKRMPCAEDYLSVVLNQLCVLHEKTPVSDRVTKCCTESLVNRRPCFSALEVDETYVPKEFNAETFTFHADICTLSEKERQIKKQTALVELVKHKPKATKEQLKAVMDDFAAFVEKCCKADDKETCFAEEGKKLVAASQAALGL
Glucagon-like peptide 1 receptor, sequence (P43220 whole entry): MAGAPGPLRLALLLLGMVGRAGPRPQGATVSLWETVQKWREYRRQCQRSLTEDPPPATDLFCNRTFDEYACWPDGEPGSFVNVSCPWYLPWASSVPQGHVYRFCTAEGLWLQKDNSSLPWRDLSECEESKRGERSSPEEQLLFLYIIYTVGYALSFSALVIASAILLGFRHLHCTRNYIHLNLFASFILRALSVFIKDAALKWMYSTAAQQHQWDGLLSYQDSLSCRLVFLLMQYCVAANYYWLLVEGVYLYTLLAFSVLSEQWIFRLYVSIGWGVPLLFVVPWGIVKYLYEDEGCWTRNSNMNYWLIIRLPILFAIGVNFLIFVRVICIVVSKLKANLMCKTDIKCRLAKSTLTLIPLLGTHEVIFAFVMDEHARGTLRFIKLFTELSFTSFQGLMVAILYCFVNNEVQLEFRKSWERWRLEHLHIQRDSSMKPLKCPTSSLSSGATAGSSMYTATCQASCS

SMILES: CC[C@H](C)[C@H](NC(=O)[C@H](Cc1ccccc1)NC(=O)[C@H](CCC(=O)O)NC(=O)[C@H](CCCCN)NC(=O)[C@H](C)NC(=O)[C@H](C)NC(=O)[C@H](CCC(N)=O)NC(=O)CNC(=O)[C@H](CCC(=O)O)NC(=O)[C@H](CC(C)C)NC(=O)[C@H](Cc1ccc(O)cc1)NC(=O)[C@H](CO)NC(=O)[C@H](CO)NC(=O)[C@@H](NC(=O)[C@H](CC(=O)O)NC(=O)[C@H](CO)NC(=O)[C@@H](NC(=O)[C@H](Cc1ccccc1)NC(=O)[C@@H](NC(=O)CNC(=O)[C@H](CCC(=O)O)NC(=O)CNC(=O)[C@@H](N)Cc1cnc[nH]1)[C@@H](C)O)[C@@H](C)O)C(C)C)C(=O)N[C@@H](C)C(=O)N[C@@H](Cc1c[nH]c2ccccc12)C(=O)N[C@@H](CC(C)C)C(=O)N[C@H](C(=O)N[C@@H](CCCCN)C(=O)NCC(=O)N[C@@H](CCCNC(=N)N)C(=O)N[C@@H](CSC1CC(=O)N(CCCCCCCCCCCC(=O)O)C1=O)C(N)=O)C(C)C (stereo partly specified)
- Activity (Mus musculus [1]): <=34.5%
- Activity (Mus musculus [2]): Active
- Activity (INS1 [3]): 21.9%
- Activity (Mus musculus [4]): Active
- Activity (Mus musculus [5]): Active
- Activity (Mus musculus [6]): Active
- EC50 [7]: 19.8 pM
- Activity (INS1 [8]): Active
- Activity (INS1 [9]): 28.8%
- Activity (Mus musculus [10]): <=33.5%
- Activity (Mus musculus [11]): Active
- Stability [12]: Stable
- Activity (Albumin): 62.4%
- Activity (INS1 [13]): Active
- Time (Rattus norvegicus [14]): 15 to 60 min
- Activity (Mus musculus [15]): 1.07e+07 nmol/L
- Activity (Mus musculus [16]): Active
- Activity (Rattus norvegicus [17]): Active
- Activity (Mus musculus [18]): Active
- Activity (Rattus norvegicus [19]): 6.7e+06 nmol/L
- Time (Mus musculus [20]): 9.7 h
